Test results published in ChEMBL document CHEMBL2203173 (J Med Chem, 2012).
pIC50: −log10 of the molar value. The source made the active and inactive calls. The calls are words filed in the database; no cut-off is given here.

Legend:
SK-N-MC [1] = assay: Antiproliferative activity at human SK-N-MC cells after 72 hrs by MTT assay; type: functional, cell-based
SK-N-MC [2] = assay: Induction of 59Fe mobilization in human SK-N-MC cells at 25 uM after 3 hrs by gamma-scintillation counter; type: functional
In short: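 SK-N-MC cells prelabeled with 59Fe-transferrin (0.75 μM) for 3 h/37 °C, then washed four times on ice with ice-cold PBS. Cells reincubated with or without chelators (25 μM) for 3 h/37 °C. Released 59Fe given as % of cellular 59Fe. Mean ± SD of three experiments.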

Mus musculus [3] = assay: Toxicity in BALB/c nu/nu mouse xenografted with human DMS53 cells assessed as change in organ weight at 0.75 mg/kg, iv administered for 5 days a week measured after 21 days; type: organism-based, DMS-53; set-up: dose 0.75 mg/kg, route intravenous; settings: in vivo, 504 h
In short: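 DMS-53 xenograft-bearing nude mice, treatment started at 100 mm3 tumour volume: iv tail-vein dosing in 30% propylene glycol/saline, 5 days/week for 21 days. Organs were weighed at sacrifice and compared with vehicle-control mice.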

Mus musculus [4] = assay: Toxicity in BALB/c nu/nu mouse xenografted with human DMS53 cells assessed as hepatocellular necrosis at 0.75 mg/kg, iv administered for 5 days a week measured after 21 days by hematoxylin and eosin staining method; type: organism-based, DMS-53; set-up: dose 0.75 mg/kg, route intravenous; settings: in vivo, 504 h
In short: (§1)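 Nude mice with DMS-53 xenografts dosed by tail-vein iv injection in 30% propylene glycol/saline, starting at 100 mm3 tumour volume, 5 days/week for 21 days. Spleen, kidney, liver, heart, lungs and brain were stained with H&E, Perls' (Fe loading) and Gomori Trichrome (fibrosis) by standard methods, and an independent veterinary pathologist examined them.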

SK-N-MC [5] = assay: Inhibition to 59Fe uptake from 59Fe-transferrin in human SK-N-MC cells at 25 uM after 3 hrs; type: functional; set-up: scale not given: the % may be the effect or the level left
In short: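 SK-N-MC cells labeled with 59Fe-transferrin (0.75 μM) for 3 h/37 °C with or without chelators (25 μM). Cells washed four times on ice with ice-cold PBS. Internalized 59Fe separated with Pronase (1 mg/mL) and expressed as % of control. Mean ± SD of three experiments.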

Mus musculus [6] = assay: Toxicity in BALB/c nu/nu mouse xenografted with human DMS53 cells assessed as change in hematopoetic cells in splenic red pulp at 0.75 mg/kg, iv administered for 5 days a week measured after 21 days by hematoxylin and eosin staining method; type: organism-based, DMS-53; set-up: dose 0.75 mg/kg, route intravenous; settings: in vivo, 504 h
In short: (§2)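 DMS-53 xenograft nude mice, dosed from 100 mm3 tumor volume. Reference chelator given iv via tail vein as the base form, 5 days/week for 21 days, vehicle 30% propylene glycol/saline. Organs taken at sacrifice on day 21, stained with H&E, Perls' and Gomori Trichrome, and examined by an independent veterinary pathologist.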

A549 = assay: Antiproliferative activity at human A549 cells after 72 hrs by MTT assay; type: functional, cell-based; settings: Homo sapiens, A549, 72 h
MRC5 = assay: Antiproliferative activity at human MRC5 cells after 72 hrs by MTT assay; type: functional, cell-based; settings: MRC5, 72 h
Mus musculus [7] = assay: Toxicity in BALB/c nu/nu mouse xenografted with human DMS53 cells assessed as change in RBC count at 0.75 mg/kg, iv administered for 5 days a week measured after 21 days; type: organism-based, DMS-53; set-up: dose 0.75 mg/kg, route intravenous; settings: in vivo, 504 h
Mus musculus [8] = assay: Toxicity in BALB/c nu/nu mouse xenografted with human DMS53 cells assessed as change in platelet count at 0.75 mg/kg, iv administered for 5 days a week measured after 21 days; type: organism-based, DMS-53; set-up: dose 0.75 mg/kg, route intravenous; settings: in vivo, 504 h
In short: (§3)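 Nude mice carrying DMS-53 xenografts (treatment from 100 mm3) received iv tail-vein doses in 30% propylene glycol/saline, 5 days/week for 21 days. Hematological indices (RBC, hemoglobin, hematocrit, reticulocytes, WBC, platelets) were then compared with vehicle controls.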

Mus musculus [9] = assay: Toxicity in BALB/c nu/nu mouse xenografted with human DMS53 cells assessed as hepatocellular necrosis at 3 mg/kg, iv administered for 5 days a week measured after 21 days by hematoxylin and eosin staining method; type: organism-based, DMS-53; set-up: dose 3 mg/kg, route intravenous; settings: in vivo, 504 h; in short: as §1
Mus musculus [10] = assay: Toxicity in BALB/c nu/nu mouse xenografted with human DMS53 cells assessed as change in hemoglobin level at 0.75 mg/kg, iv administered for 5 days a week measured after 21 days; type: organism-based, DMS-53; set-up: dose 0.75 mg/kg, route intravenous; settings: in vivo, 504 h
In short: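 DMS-53 xenografts in nude mice; dosing started at 100 mm3 tumor volume. Agents given iv via tail vein, 5 days/week for 21 days, vehicle 30% propylene glycol/saline, vehicle-treated controls. Mice sacrificed day 21. Body and organ weights and hematological indices recorded. Spleen, kidney, liver, heart, lungs and brain were stained with H&E, Perls' and Gomori Trichrome and read by an independent veterinary pathologist.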

Mus musculus [11] = assay: Toxicity in BALB/c nu/nu mouse xenografted with human DMS53 cells assessed as hepatocellular fibrosis at 0.75 mg/kg, iv administered for 5 days a week measured after 21 days by hematoxylin and eosin staining method; type: organism-based, DMS-53; set-up: dose 0.75 mg/kg, route intravenous; settings: in vivo, 504 h; in short: as §1
Mus musculus [12] = assay: Toxicity in human DMS53 cells xenografted BALB/c nu/nu mouse assessed as body weight change at 0.75 mg/kg, iv administered for 5 days a week measured after 21 days; type: organism-based, DMS-53; set-up: dose 0.75 mg/kg, route intravenous; settings: in vivo, 504 h
In short: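 Body weights of DMS-53 xenograft-bearing nude mice were followed over 21 days of iv tail-vein dosing, 5 days/week, in 30% propylene glycol/saline, beginning at 100 mm3 tumour volume. Values are the average body weight per group.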

Mus musculus [13] = assay: Toxicity in BALB/c nu/nu mouse xenografted with human DMS53 cells assessed as cardiac fibrosis at 0.75 mg/kg, iv administered for 5 days a week measured after 21 days by […]; type: organism-based, Heart, DMS-53; set-up: dose 0.75 mg/kg, route intravenous; settings: in vivo, 504 h
In short: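 DMS-53 xenograft nude mice given agents iv by tail vein 5 days/week in 30% propylene glycol/saline for 21 days. At sacrifice, heart sections were stained with Gomori Trichrome to detect fibrosis. Spleen, kidney, liver, heart, lungs and brain were also stained with H&E and Perls' and examined by an independent veterinary pathologist.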

Mus musculus [14] = assay: Toxicity in BALB/c nu/nu mouse xenografted with human DMS53 cells assessed as vacuolation at 0.75 mg/kg, iv administered for 5 days a week measured after 21 days by hematoxylin and eosin staining method; type: organism-based, DMS-53; set-up: dose 0.75 mg/kg, route intravenous; settings: in vivo, 504 h; in short: as §1
DMS-53 [15] = assay: Antitumor activity against human DMS53 cells xenografted BALB/c nu/nu mouse assessed as reduction of tumor volume at 0.75 mg/kg, iv administered for 5 days a week measured after 21 days (RVb = 922 94 mm'3); type: functional, organism-based; set-up: dose 0.75 mg/kg
In short: (§4)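 Nude mice bearing DMS-53 xenografts began dosing once tumors reached 100 mm3. Agents given iv by tail vein 5 days/week in vehicle of 30% propylene glycol/saline, with vehicle controls. Net tumor volume followed for 21 days. Mice sacrificed on day 21 and tumors excised and wet-weighed.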

Mus musculus [16] = assay: Toxicity in BALB/c nu/nu mouse xenografted with human DMS53 cells assessed as change in lungs histology at 0.75 mg/kg, iv administered for 5 days a week measured after 21 days by hematoxylin and eosin staining method; type: organism-based, DMS-53; set-up: dose 0.75 mg/kg, route intravenous; settings: in vivo, 504 h; in short: as §2
Mus musculus [17] = assay: Toxicity in BALB/c nu/nu mouse xenografted with human DMS53 cells assessed as change in reticulocyte count at 0.75 mg/kg, iv administered for 5 days a week measured after 21 days; type: organism-based, DMS-53; set-up: dose 0.75 mg/kg, route intravenous; settings: in vivo, 504 h; in short: as §3
DMS-53 [18] = assay: Antiproliferative activity at human DMS53 cells after 72 hrs by MTT assay; type: functional, cell-based; settings: Homo sapiens, DMS-53, 72 h
Mus musculus [19] = assay: Toxicity in BALB/c nu/nu mouse xenografted with human DMS53 cells assessed as change in brain histology at 0.75 mg/kg, iv administered for 5 days a week measured after 21 days by hematoxylin and eosin staining method; type: organism-based, DMS-53; set-up: dose 0.75 mg/kg, route intravenous; settings: in vivo, 504 h; in short: as §2
DMS-53 [20] = assay: Antitumor activity against human DMS53 cells xenografted in BALB/c nu/nu mouse assessed as reduction of tumor volume at 3 mg/kg, iv administered for 5 days a week measured after 21 days (RVb = 922 94 mm'3); type: functional, organism-based; set-up: dose 3 mg/kg; in short: as §4
DMS-53 [21] = assay: Antitumor activity against human DMS53 cell xenografted BALB/c nu/nu mouse assessed as reduction in tumor volume at 10 mg/kg, po administered for 3 times a week measured after 20 days (reference value: 997 155 mm'3); type: functional, organism-based; set-up: dose 10 mg/kg
In short: (§5)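 DMS-53 xenograft nude mice gavaged 3 times/week with agent in 30% propylene glycol/saline or with vehicle alone. Net tumor volume followed for 20 days; the study ended when control tumors neared the 1000 mm3 ethical limit. Tumors excised and wet-weighed on day 20. n = 6–11 mice/condition, mean ± SD.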

DMS-53 [22] = assay: Antitumor activity against human DMS53 cells xenografted in BALB/c nu/nu mouse assessed as reduction of tumor volume at 6 mg/kg, iv administered for 5 days a week measured after 21 days (RVb = 922 94 mm'3); type: functional, organism-based; set-up: dose 6 mg/kg; in short: as §4
DMS-53 [23] = assay: Antitumor activity against human DMS53 cell xenografted BALB/c nu/nu mouse assessed as reduction in tumor volume at 7.5 mg/kg, po administered for 3 times a week measured after 20 days (reference value: 997 155 mm'3); type: functional, organism-based; set-up: dose 7.5 mg/kg; in short: as §5
DMS-53 [24] = assay: Antitumor activity against human DMS53 cells xenografted in BALB/c nu/nu mouse assessed as reduction in tumor weight at 4 mg/kg, iv administered for 5 days a week measured after 21 days (reference value: 0.830.11 g); type: functional, organism-based; set-up: dose 4 mg/kg; in short: as §4
DMS-53 [25] = assay: Antitumor activity against human DMS53 cells xenografted in BALB/c nu/nu mouse assessed as reduction of tumor volume at 8 mg/kg, iv administered for 5 days a week measured after 21 days (RVb = 922 94 mm'3); type: functional, organism-based; set-up: dose 8 mg/kg; in short: as §4
DMS-53 [26] = assay: Antitumor activity against human DMS53 cells xenografted in BALB/c nu/nu mouse assessed as reduction in tumor weight at 8 mg/kg, iv administered for 5 days per week measured after 21 days (reference value: 0.830.11 g); type: functional, organism-based; set-up: dose 8 mg/kg; in short: as §4
DMS-53 [27] = assay: Antitumor activity against human DMS53 cell xenografted BALB/c nu/nu mouse assessed as reduction in tumor volume at 20 mg/kg, po administered for 3 times a week measured after 20 days (reference value: 997 155 mm'3); type: functional, organism-based; set-up: dose 20 mg/kg; in short: as §5
DMS-53 [28] = assay: Antitumor activity against human DMS53 cells xenografted in BALB/c nu/nu mouse assessed as reduction of tumor volume at 4 mg/kg, iv administered for 5 days a week measured after 21 days (RVb = 922 94 mm'3); type: functional, organism-based; set-up: dose 4 mg/kg; in short: as §4

Compound: CCN(CC)C(=S)N/N=C(\c1ccccc1)c1ccccn1
- pIC50 (SK-N-MC [1]): 7.96

Compound: CN(C)C(=S)NN=C(c1ccccn1)c1ccccn1
- Activity (SK-N-MC [2]): 45%
- Activity (Mus musculus [3]): Non-toxic
- Activity (Mus musculus [4]): Non-toxic
- Activity (SK-N-MC [5]): 3.5%
- Activity (Mus musculus [6]): Non-toxic
- pIC50 (A549): 7.70
- pIC50 (MRC5): < 5.00
- Activity (Mus musculus [7]): Non-toxic
- Activity (Mus musculus [8]): Non-toxic
- Activity (Mus musculus [9]): Non-toxic
- Activity (Mus musculus [10]): Non-toxic
- Activity (Mus musculus [11]): Non-toxic
- Activity (Mus musculus [12]): Non-toxic
- Activity (Mus musculus [13]): Toxic
- Activity (Mus musculus [14]): Toxic
- Activity (DMS-53 [15]): Active
- Activity (Mus musculus [16]): Non-toxic
- Activity (Mus musculus [17]): Non-toxic
- pIC50 (DMS-53 [18]): 8.00
- Activity (Mus musculus [19]): Non-toxic

Compound: CNC(=S)N/N=C(\c1ccccc1)c1ccccn1
- pIC50 (SK-N-MC [1]): 7.74

Compound: CN(C(=S)NN=C(c1ccccn1)c1ccccn1)c1ccccc1
- pIC50 (SK-N-MC [1]): 8.22

Compound: COc1cc([C@@H]2c3cc4c(cc3[C@@H](O[C@@H]3O[C@@H]5CO[C@@H](C)O[C@H]5[C@H](O)[C@H]3O)[C@H]3COC(=O)[C@H]23)OCO4)cc(OC)c1O [ETOPOSIDE]
- pIC50 (A549): 6.10
- pIC50 (DMS-53 [18]): 5.82

Compound: CCN(C)C(=S)NN=C(c1ccccn1)c1ccccn1
- Activity (DMS-53 [20]): Active
- Activity (DMS-53 [21]): Active
- Activity (DMS-53 [22]): Active
- Activity (DMS-53 [23]): Active

Compound: CN(C(=S)NN=C(c1ccccn1)c1ccccn1)C1CCCCC1
- Activity (DMS-53 [24]): Active
- Activity (DMS-53 [25]): Active
- Activity (DMS-53 [26]): Active
- Activity (DMS-53 [27]): Active
- Activity (DMS-53 [21]): Active
- Activity (DMS-53 [28]): Active
